RORA inh: inhibitors of orphan receptor RORA, primary screen, cell-based, luminescence; inhibition, % at 10 µM; 65,000 tested, 0.43% active; Nuclear receptor ROR-alpha (Homo sapiens), P35398; CHO-K1 Gal4-RORA LBD luciferase reporter;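 active = inhibition above the mean of all tested compounds plus 3 SD, cut at about 52% in these data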
Target sequence (P35398 whole entry, looked up, the tested form may be a part): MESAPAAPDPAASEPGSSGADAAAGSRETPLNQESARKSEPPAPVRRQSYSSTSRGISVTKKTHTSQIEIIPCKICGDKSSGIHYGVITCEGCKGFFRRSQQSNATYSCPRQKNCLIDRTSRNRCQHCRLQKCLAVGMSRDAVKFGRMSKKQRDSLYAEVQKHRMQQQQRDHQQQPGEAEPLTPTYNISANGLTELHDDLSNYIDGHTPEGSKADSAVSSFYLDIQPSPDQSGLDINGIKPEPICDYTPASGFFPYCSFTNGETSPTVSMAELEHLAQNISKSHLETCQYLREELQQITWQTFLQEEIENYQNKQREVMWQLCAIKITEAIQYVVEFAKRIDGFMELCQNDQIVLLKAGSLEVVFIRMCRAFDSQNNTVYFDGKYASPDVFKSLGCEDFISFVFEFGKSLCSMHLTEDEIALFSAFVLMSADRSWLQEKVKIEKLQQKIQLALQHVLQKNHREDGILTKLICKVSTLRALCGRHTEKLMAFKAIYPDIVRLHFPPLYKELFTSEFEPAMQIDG
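Material: transiently transfected CHO-K1 cells, Gal4-DBD/human RORA-LBD fusion plus 5xGal4-luciferase reporter; doses: single concentration per compound, 10 µM final; incubation: 20 h at 37 °C; detection: luminescence from basal luciferase reporter expression; read-out: % inhibition of basal luciferase versus +RORA/-RORA DMSO controls; replication: tested once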
Of the large screens only hits and unclear results are named; the others gave an inactive call. The sample as a whole holds a higher share of hits than the screen did.

COc1ccc(C2=Nn3c(nnc3-c3ccccc3OC)SC2)cc1OC	RORA inh 55.4
CCOc1ccccc1N(CC(=O)Nc1ccc(C)cc1)S(C)(=O)=O	none
COc1ccc(-c2cc3nc4n(c(=O)c3s2)CCOC4)cc1	RORA inh 60.2
O=C(Cn1cnc2c(oc3ccccc32)c1=O)N1CCN(c2ccccc2)CC1	none
COc1ccc(CCNC(=O)C2CCCN(S(=O)(=O)c3cccc4nonc34)C2)cc1OC (stereo not drawn)	none
CC(=O)Nc1ccc(S(=O)(=O)NCCNC(=O)c2ccccc2F)cc1	none
COc1ccc(C(C)N2CC34C=CC(O3)C(C(=O)O)C4C2=O)cc1 (stereo not drawn)	none
Cc1cccc(-n2c(CNC(=O)c3ccccc3)nnc2SCC(=O)Nc2nccs2)c1	none
O=C(c1ccc(-c2nnc(-c3ccccc3)o2)cc1)N1CCCCCC1	none
COCCn1c(C)cc(C(=O)CSc2nnc(C)s2)c1C	RORA inh 68
CCOc1ncccc1C(=O)OCC(=O)Nc1cc(C(=O)OC)ccc1C(=O)OC	none
O=P(O)(O)c1ccccc1OCc1ccccc1	none
O=C1C(=O)N(CCCN2CCOCC2)C(c2ccccn2)/C1=C(\O)c1ccc2c(c1)OCCO2 (stereo not drawn)	none
CCS(=O)(=O)N1CCCC(c2nc(-c3cccc(OC)c3)no2)C1 (stereo not drawn)	none
N#Cc1cccc2cnccc12	none
CCOc1ccc(-c2cc(CCCC(=O)NCCCOC)no2)cc1	RORA inh 58.1
CN(CC(=O)Nc1nccs1)S(=O)(=O)c1ccc(F)cc1	none
Cc1cc(C(=O)CN2C(=O)NC3(CCCc4ccccc43)C2=O)c(C)n1Cc1cccs1 (stereo not drawn)	none
CS(=O)(=O)c1nc(-c2cccs2)cc(C(F)(F)F)n1	RORA inh 78
Cc1ccc(-c2cn3nc(C)c(C)nc3n2)cc1	RORA inh 74.5
Cc1ccc(-c2noc(CCC(=O)NCc3ccc4c(c3)OCO4)n2)cc1	none
CCN1CCN(C(=O)c2cc3nc(-c4ccccc4)cc(C(F)(F)F)n3n2)CC1	none
COCc1nc(-c2ccc(-c3ccc(OC)cc3)nc2OC)no1	none
CC(C)Oc1ccc(C2c3c(oc4ccccc4c3=O)C(=O)N2CCCN2CCOCC2)cc1 (stereo not drawn)	none
CC(=O)c1sc(NC(=O)C2(F)C(F)(F)C(F)(F)C(F)(F)C(F)(F)C2(F)F)nc1C	RORA inh 89.5
c1ccc(-c2noc(CN3CCN(c4ccccc4)CC3)n2)cc1	none
Cc1ccc(-c2nc(-c3ccccc3)no2)c(Cl)c1	RORA inh 57
COc1ccc(-c2noc(CCCC(=O)O)n2)cc1	RORA inh 68
COc1ccccc1N1CCN(c2ncnc3c2oc2ccccc23)CC1	none
CC(=O)Nn1c(-c2ccccc2)cc2ccccc21	none
COc1ccc2c(-c3ccccc3)cc3nnnn3c2c1	none
O=C(O)CCn1c(=O)c2ccccc2c2ccccc2c1=O	none
Cn1c(SCc2ccc(C#N)cc2Cl)nc2ccccc21	none
Cc1ccccc1Cc1c(C)nc2ncnn2c1C	none
CCN1C=CC(=C2C(=O)c3ccccc3C2=O)C=C1	RORA inh 67
COc1ccc(-c2cc(=O)n(-c3nc4ccccc4[nH]3)[nH]2)cc1	none
CC1CC(C)CN(C(=O)CSc2nnc(-c3ccc(Cl)s3)o2)C1 (stereo not drawn)	none
Cc1ccccc1C(=O)Nc1ccc(Br)cn1	none
O=C(Nc1cnc2sc3c(n2c1=O)CCCC3)c1ccc(F)cc1	none
Cc1[nH]nc(N=CC2=C(O)CC(C)(C)CC2=O)c1-c1ccc(Cl)cc1	none
COc1ccc(CCNC(=O)CSc2nc(-c3ccco3)cc(C(F)(F)F)n2)cc1OC	none
Cc1cc(C)n(-c2c(F)c(F)c(CN3CCOCC3)c(F)c2F)n1	none
CC(=O)Nc1ccc(SCC(=O)c2cc(C)n(Cc3cccs3)c2C)cc1	RORA inh 67.0
CSc1cccc(NS(=O)(=O)c2cccc3nsnc23)c1	none
COc1ccc(Cc2nnc(NC(=O)Cc3cccs3)s2)cc1OC	none
c1ccc(Nc2nc3ccccc3[nH]2)nc1	none
COc1cc(C(=S)N2CCCCC2)ccc1OCC(=O)N1CCCC1	none
NC(=O)C1CCN(C(=O)c2cc(S(=O)(=O)N3CCOCC3)c(Cl)cc2Cl)CC1	none
CC(C)(C)c1ccc(-c2noc(CCC(N)=O)n2)cc1	RORA inh 88
Cc1nnc2sc(-c3cc4ccccc4o3)nn12	none
COC(=O)c1ccc(CSc2nc3scc(-c4cccs4)c3c(=O)[nH]2)o1	none
NC(=O)CS(=O)(=O)c1nc2ccccc2n1Cc1ccccc1F	none
Cc1ccc(S(=O)(=O)NCC(=O)OCN2C(=O)c3ccccc3C2=O)cc1	none
CCOC(=O)c1c(NC(=O)CSc2nnnn2C)sc(CC)c1C	none
NC(=O)c1ccc(NC(=O)CCCc2nc(-c3ccccc3Cl)no2)cc1	none
CC(C)C(=O)N1CCN(c2nc(-c3ccccc3)c3c(c2C#N)CCCC3)CC1	none
COc1ccc(CCNc2c(C)c(C)nc3ncnn23)cc1	RORA inh 78
CCOC(=O)c1sc2nc(NC(=O)c3cccs3)sc2c1C	none
Cc1nc2cc(Cl)c(Cl)cc2nc1C	none
CCCc1cc(=O)[nH]c(SCC(=O)Nc2ccc(OC(F)F)cc2)n1	none
CC(=O)c1cc2c(cc1NC(=O)CN1CCN(c3cccc(C(F)(F)F)c3)CC1)OCO2	none
CCc1ccccc1NC(=O)COC(=O)C1CC(=O)N(c2ccc(F)cc2)C1 (stereo not drawn)	none
O=C(CSc1nc2ccccc2[nH]1)N1CCCCC1	none

Source: PubChem (The Scripps Research Institute Molecular Screening Center)
